Each block holds one compound with its values, some of them ahead of it. The source made the active and inactive calls. No cut-off for these calls is given here.
Key:
[1] = system: Mus musculus; experiment: Effect on HBsAg level in C57BL/6 mouse infected with AAV-Hepatitis B virus at 15 mg/kg, po bid for 56 days followed by induction of compound washout period for 14 days; assay type: functional, organism-based; settings: time 70.0 day
[2] = target: Multidrug and toxin extrusion protein 1 (Homo sapiens, UniProt Q96FL8); experiment: Inhibition of MATE1 (unknown origin) transfected in HEK293 cells; assay type: cell-based
Chain of Multidrug and toxin extrusion protein 1 (Q96FL8 whole entry): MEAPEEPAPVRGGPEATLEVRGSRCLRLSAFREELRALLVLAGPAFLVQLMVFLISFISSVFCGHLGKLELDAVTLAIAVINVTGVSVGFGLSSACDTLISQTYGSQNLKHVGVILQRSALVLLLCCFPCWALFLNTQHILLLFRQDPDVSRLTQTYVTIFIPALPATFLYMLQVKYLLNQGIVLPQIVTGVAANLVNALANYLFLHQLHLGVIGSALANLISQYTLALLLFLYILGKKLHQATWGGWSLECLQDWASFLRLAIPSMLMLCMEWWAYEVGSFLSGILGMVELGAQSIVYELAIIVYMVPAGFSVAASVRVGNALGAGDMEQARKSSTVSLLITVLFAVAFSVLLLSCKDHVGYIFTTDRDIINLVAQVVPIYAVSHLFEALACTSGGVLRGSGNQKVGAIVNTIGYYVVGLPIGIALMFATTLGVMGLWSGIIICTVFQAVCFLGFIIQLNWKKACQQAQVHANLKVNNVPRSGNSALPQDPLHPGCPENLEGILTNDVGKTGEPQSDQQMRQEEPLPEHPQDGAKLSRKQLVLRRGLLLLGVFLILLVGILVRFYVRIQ
In short: (§1)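 HEK-293 cells transfected with the uptake transporter; uptake of known probe substrates measured with test compound at eight concentrations (0.0229–50.0 μM or 0.0457–100 μM); inhibition at each concentration used to calculate IC50.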

[3] = Ratio of drug concentration in blood to plasma in human at 5 uM incubated for 60 mins; assay type: ADME, cell-free
In short: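 Compound at 5 μM in whole blood of each species, 37 ± 1 °C for 60 min; blood-to-plasma ratio and red blood cell partitioning determined.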

[4] = target: Nuclear receptor subfamily 1 group I member 2 (Homo sapiens, UniProt O75469); experiment: Induction of PXR (unknown origin)
Chain of Nuclear receptor subfamily 1 group I member 2 (O75469 whole entry): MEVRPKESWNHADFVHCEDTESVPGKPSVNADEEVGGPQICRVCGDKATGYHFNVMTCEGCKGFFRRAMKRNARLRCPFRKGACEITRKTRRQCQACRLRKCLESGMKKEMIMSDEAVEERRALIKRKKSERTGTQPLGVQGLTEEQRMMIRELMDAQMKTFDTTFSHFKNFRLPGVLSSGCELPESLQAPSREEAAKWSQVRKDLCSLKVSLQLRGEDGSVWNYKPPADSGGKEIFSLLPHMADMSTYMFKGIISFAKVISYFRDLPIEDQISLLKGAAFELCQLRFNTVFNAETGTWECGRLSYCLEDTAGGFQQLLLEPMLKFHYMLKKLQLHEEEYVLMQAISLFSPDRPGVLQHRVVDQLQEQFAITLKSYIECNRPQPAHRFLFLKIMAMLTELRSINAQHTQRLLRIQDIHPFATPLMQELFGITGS

[5] = system: Hepatitis B virus; experiment: Antiviral activity against HBV infected in human primary hepatocyte cells assessed as decrease in HBeAg level pre-infected cells with virus followed by compound treatment for 3 days and subsequent replacement of medium with compound measured after 4 days by CLIA; assay type: functional, organism-based
[6] = Volume of distribution at steady state in Beagle dog at 1 mg/kg, iv by LC-MS/MS analysis; assay type: ADME, organism-based, Canis lupus familiaris; settings: in vivo, read-out: Vdss
In short: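 Fasted males (C57BL6 mice, Sprague−Dawley rats, beagle dogs, cynomolgus monkeys) given a single IV dose of 1 mg/kg in 80% PEG 400 in water. Plasma concentrations measured by LC-MS/MS. Vss derived by noncompartmental analysis using nominal dose and nominal sampling times.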

[7] = Half life in Beagle dog at 5 mg/kg, po by LC-MS/MS analysis; assay type: ADME, organism-based, Canis lupus familiaris; settings: in vivo
In short: (§2)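 Single dose to fasted male C57BL6 mice, Sprague-Dawley rats, beagle dogs and cynomolgus monkeys, either IV at 1 mg/kg or PO as a solution at 5 mg/kg, in 80% PEG 400 in water. Plasma concentrations were measured by LC-MS/MS. PK parameters come from noncompartmental analysis using nominal doses and nominal sampling times.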

[8] = system: Hepatitis B virus; experiment: Antiviral activity against AAV-Hepatitis B virus infected in C57BL/6 mouse assessed as reduction in baseline HBV DNA production at 15 to 50 mg/kg, po qd for 56 days followed by induction of compound washout period measured after 7 days; assay type: functional, organism-based; settings: dose 15-50 mg/kg, time 63.0 day
[9] = target: Solute carrier family 22 member 1 (Homo sapiens, UniProt O15245); experiment: Inhibition of OCT1 (unknown origin) transfected in HEK293 cells; assay type: cell-based; in short: as §1
Chain of Solute carrier family 22 member 1 (O15245 whole entry): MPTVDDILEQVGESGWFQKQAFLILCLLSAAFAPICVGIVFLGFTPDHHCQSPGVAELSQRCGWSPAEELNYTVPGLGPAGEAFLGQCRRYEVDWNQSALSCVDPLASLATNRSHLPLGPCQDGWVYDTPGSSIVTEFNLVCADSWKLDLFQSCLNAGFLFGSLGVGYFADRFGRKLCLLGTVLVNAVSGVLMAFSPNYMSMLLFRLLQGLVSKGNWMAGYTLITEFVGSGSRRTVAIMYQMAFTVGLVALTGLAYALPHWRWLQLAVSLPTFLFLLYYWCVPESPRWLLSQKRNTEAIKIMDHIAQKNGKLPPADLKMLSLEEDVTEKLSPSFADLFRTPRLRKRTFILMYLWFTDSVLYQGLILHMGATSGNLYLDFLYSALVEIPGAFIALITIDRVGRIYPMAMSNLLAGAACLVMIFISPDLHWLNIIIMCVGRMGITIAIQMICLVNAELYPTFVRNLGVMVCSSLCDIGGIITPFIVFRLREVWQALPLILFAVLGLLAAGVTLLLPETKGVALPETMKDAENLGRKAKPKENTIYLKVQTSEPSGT

[10] = system: Cav1.2; experiment: Inhibition of Cav1.2 (unknown origin) expressed in mammalian cells at 10 uM by automated patch-clamp method; assay type: toxicity, cell-based, Homo sapiens; settings: mammalian cells expressing Cav1.2
In short: (§3)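 Currents of hERG, Nav1.5 or Cav1.2 channels expressed in mammalian cells recorded by automated patch clamp (QPatch 48) at room temperature.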

[11] = target: Organic anion transporter 3 (Homo sapiens, UniProt Q8TCC7); experiment: Inhibition of OAT3 (unknown origin) transfected in HEK293 cells; assay type: cell-based; in short: as §1
Chain of Organic anion transporter 3 (Q8TCC7 whole entry): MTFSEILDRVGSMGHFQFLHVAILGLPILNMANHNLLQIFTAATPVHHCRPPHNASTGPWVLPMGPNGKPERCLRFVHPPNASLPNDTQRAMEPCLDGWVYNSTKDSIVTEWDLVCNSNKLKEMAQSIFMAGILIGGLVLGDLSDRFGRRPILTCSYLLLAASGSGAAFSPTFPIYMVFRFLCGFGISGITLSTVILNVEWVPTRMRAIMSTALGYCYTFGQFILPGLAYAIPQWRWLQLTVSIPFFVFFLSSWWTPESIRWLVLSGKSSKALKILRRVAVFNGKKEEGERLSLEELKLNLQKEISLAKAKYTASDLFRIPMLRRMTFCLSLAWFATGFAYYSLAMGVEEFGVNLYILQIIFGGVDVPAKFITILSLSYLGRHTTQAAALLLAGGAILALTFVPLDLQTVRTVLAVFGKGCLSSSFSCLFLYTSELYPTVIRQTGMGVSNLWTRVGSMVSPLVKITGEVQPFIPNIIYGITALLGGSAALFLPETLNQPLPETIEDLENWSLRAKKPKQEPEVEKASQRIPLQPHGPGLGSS

[12] = target: Bile salt export pump (Homo sapiens, UniProt O95342); experiment: Inhibition of BSEP (unknown origin) transfected in HEK293 cells; assay type: cell-based
Chain of Bile salt export pump (O95342 whole entry): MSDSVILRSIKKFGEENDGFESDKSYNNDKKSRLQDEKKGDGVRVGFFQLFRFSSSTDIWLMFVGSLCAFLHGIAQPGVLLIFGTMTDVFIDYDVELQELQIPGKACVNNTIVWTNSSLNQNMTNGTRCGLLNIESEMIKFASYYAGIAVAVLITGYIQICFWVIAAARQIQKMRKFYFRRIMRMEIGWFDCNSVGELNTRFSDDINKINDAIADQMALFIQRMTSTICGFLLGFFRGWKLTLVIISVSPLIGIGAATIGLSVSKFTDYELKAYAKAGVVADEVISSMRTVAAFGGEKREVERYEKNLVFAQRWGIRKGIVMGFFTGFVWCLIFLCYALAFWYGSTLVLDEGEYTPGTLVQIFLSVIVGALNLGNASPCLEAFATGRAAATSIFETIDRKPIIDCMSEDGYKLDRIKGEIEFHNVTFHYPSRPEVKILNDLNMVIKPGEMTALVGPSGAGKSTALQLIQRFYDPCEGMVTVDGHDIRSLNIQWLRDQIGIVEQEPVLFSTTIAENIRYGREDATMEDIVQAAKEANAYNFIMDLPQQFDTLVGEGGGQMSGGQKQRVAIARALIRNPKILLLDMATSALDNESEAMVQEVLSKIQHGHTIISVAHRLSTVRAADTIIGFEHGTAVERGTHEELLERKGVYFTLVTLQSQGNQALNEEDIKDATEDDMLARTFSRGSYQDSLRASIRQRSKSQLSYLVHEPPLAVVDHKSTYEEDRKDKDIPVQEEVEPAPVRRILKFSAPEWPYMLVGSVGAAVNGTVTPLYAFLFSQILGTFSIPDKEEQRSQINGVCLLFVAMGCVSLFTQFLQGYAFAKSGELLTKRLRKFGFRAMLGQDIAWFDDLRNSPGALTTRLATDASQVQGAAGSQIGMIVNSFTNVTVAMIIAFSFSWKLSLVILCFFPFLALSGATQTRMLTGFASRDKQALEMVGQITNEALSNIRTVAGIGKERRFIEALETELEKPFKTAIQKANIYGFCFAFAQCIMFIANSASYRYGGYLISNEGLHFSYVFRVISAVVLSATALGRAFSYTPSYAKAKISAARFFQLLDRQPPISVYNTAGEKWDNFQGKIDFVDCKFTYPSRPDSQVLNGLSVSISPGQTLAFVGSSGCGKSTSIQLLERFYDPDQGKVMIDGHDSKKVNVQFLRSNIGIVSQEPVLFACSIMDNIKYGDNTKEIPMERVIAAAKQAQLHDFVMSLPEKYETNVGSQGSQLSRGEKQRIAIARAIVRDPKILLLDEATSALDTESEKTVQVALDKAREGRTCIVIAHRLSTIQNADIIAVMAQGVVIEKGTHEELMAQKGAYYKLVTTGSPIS

[13] = Half life in Sprague-Dawley rat at 5 mg/kg, po by LC-MS/MS analysis; assay type: ADME, organism-based; settings: in vivo; in short: as §2
[14] = system: Mus musculus; experiment: Effect on HBeAg level in C57BL/6 mouse infected with AAV-Hepatitis B virus at 15 mg/kg, po bid for 56 days followed by induction of compound washout period for 14 days; assay type: functional, organism-based; settings: time 70.0 day
[15] = Clearance in Cynomolgous monkey at 1 mg/kg, iv by LC-MS/MS analysis; assay type: ADME, organism-based, Macaca fascicularis; settings: cynomolgus monkey, in vivo; in short: as §2
[16] = system: Hepatitis B virus; experiment: Antiviral activity against AAV-Hepatitis B virus infected in C57BL/6 mouse assessed as reduction in baseline HBV DNA production at 15 mg/kg, po bid measured after 56 days; assay type: functional; settings: time 56 day
[17] = target: Broad substrate specificity ATP-binding cassette transporter ABCG2 (Homo sapiens, UniProt Q9UNQ0); experiment: Inhibition of BCRP in human Caco-2 cells using estrone 3-sulfate as substrate; assay type: cell-based
Chain of Broad substrate specificity ATP-binding cassette transporter ABCG2 (Q9UNQ0 whole entry): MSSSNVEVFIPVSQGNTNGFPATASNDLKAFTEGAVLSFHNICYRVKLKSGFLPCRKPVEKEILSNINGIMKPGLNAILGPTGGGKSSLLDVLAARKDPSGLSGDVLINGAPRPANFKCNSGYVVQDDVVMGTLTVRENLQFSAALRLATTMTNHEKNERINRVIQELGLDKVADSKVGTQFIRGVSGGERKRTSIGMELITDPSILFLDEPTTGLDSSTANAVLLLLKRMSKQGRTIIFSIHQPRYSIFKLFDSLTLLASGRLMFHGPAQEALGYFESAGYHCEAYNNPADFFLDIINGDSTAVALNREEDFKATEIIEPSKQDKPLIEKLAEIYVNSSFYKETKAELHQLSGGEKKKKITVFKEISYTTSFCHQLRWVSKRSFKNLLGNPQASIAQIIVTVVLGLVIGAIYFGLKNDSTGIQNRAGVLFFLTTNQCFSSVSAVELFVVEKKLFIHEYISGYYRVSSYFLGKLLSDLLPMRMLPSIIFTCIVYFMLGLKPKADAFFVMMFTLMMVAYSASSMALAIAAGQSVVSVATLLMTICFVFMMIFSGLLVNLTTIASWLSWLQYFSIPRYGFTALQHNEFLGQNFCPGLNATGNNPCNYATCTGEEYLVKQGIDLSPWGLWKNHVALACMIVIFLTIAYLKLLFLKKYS
In short: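 Inhibition of estrone 3-sulfate (5.00 μM) transport in Caco-2 cells was measured at eight concentrations (0.0229–50.0 μM or 0.0457–100 μM). Percent inhibition relative to vehicle control was used to calculate IC50.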

[18] = Tmax in C57BL/6J mouse at 5 mg/kg, po by LC-MS/MS analysis; assay type: ADME, organism-based; settings: in vivo
In short: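 Fasted males (C57BL6 mice, Sprague−Dawley rats, beagle dogs, cynomolgus monkeys) given a single oral solution dose of 5 mg/kg in 80% PEG 400 in water. Plasma sampled over time, analysed by LC-MS/MS. Noncompartmental analysis used nominal doses and nominal sampling times.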

[19] = Toxicity in C57BL/6 mouse infected with AAV-Hepatitis B virus assessed as change in body weight at 15 to 50 mg/kg, po qd for 56 days followed by induction of compound washout period for 14 days; assay type: organism-based; settings: in vivo, 1680 h, dose 15-50 mg/kg, time 70 day
[20] = system: Hepatitis B virus; experiment: Antiviral activity against HBV genotype D infected in human HepG2.117 cells assessed as decrease in HBV DNA production in presence of 40 percent human serum by qPCR analysis; assay type: functional, organism-based
In short: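 HepG2.117 cells (integrated genotype D HBV genome, Tet-off promoter; kept in 1 μg/mL doxycycline) were seeded at 20,000 cells/well and given serial compound dilutions (2% DMSO) for 3 days at 37 °C. Lysates were taken in 0.33% NP40. Intracellular HBV DNA was quantified by qPCR and EC50/EC90 derived. For serum shift, 40% human serum was present during incubation. Mean ± SEM, n=3 (serum) or 13.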

[21] = Half life in Sprague-Dawley rat at 1 mg/kg, iv by LC-MS/MS analysis; assay type: ADME, organism-based; settings: in vivo; in short: as §2
[22] = AUC (infinity) in Beagle dog at 1 mg/kg, iv by LC-MS/MS analysis; assay type: ADME, organism-based, Canis lupus familiaris; settings: in vivo; in short: as §2
[23] = Clearance in C57BL/6J mouse at 1 mg/kg, iv by LC-MS/MS analysis; assay type: ADME, organism-based; settings: in vivo; in short: as §2
[24] = target: Organic anion transporter 1 (Homo sapiens); experiment: Inhibition of OAT1 (unknown origin) transfected in HEK293 cells
[25] = system: Nav1.5; experiment: Inhibition of Nav1.5 (unknown origin) expressed in mammalian cells at 10 uM by automated patch-clamp method; assay type: toxicity, cell-based, Homo sapiens; settings: mammalian cells expressing Nav1.5; in short: as §3
[26] = target: Cytochrome P450 3A4 (Homo sapiens, UniProt P08684); experiment: Induction of CYP3A4 (unknown origin) in human hepatocytes upto 30 uM; assay type: ADME, cell-based, Hepatocyte
Chain of Cytochrome P450 3A4 (P08684 whole entry): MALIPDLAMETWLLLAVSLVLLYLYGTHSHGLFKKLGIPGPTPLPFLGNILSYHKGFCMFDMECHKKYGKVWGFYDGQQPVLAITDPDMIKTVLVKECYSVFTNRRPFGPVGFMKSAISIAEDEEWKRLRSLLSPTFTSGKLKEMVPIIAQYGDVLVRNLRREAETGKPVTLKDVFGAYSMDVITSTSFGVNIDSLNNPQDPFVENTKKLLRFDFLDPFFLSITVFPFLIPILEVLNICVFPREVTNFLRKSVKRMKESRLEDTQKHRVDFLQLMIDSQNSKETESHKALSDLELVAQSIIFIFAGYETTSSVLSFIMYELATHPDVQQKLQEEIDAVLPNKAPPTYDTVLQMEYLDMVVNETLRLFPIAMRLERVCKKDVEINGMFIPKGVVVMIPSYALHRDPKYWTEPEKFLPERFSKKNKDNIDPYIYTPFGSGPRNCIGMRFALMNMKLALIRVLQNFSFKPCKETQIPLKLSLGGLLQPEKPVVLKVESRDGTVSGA

[27] = Cmax in Cynomolgous monkey at 5 mg/kg, po by LC-MS/MS analysis; assay type: ADME, organism-based, Macaca fascicularis; settings: cynomolgus monkey, in vivo; in short: as §2
[28] = Stability in simulated intestinal fluid for >24 hrs; assay type: physicochemical; settings: simulated gi fluid
In short: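 Stability tested in simulated gastric fluid containing pepsin and simulated intestinal fluid containing pancreatin.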

SMILES: C#CC1(NC(=O)C(=O)c2c(C)c(C(=O)Nc3ccc(F)c(C#N)c3)n(C)c2C)COC1
Activity [1]: inactive | IC50 [2]: > 11.8 µM | blood plasma ratio at 1 h, 5 µM [3]: 0.73 | Activity [4]: Not_active | EC50 [5]: 10.5 nM | Vd [6]: 1.03 L/kg | half-life [7]: 470 min | Activity [8]: inactive | IC50 [9]: > 11.8 µM | IC50 [10]: > 10 µM | IC50 [11]: > 11.8 µM | IC50 [12]: > 11.8 µM | half-life [13]: 130 min | Activity [14]: inactive | clearance [15]: 7.89 mL/min/kg | Activity [16]: -1.47 log10IU/ml | IC50 [17]: > 11.8 µM | Tmax [18]: 1 h | Activity [19]: Non-toxic | EC50 [20]: 7.48 nM | half-life [21]: 98.4 min | AUC(0-inf) [22]: 8520 ng·h/mL | clearance [23]: 12 mL/min/kg | IC50 [24]: > 11.8 µM | IC50 [25]: > 10 µM | Activity [26]: Not_active | Cmax [27]: 490 ng/mL

Stability [28]: Stable
SMILES: C#CC1(N(COP(=O)([O-])[O-])C(=O)C(=O)c2c(C)c(C(=O)Nc3ccc(F)c(C#N)c3)n(C)c2C)COC1.[Na+].[Na+]
